Residue numbers refer to the chain shown, from its start. Names and notes keep the numbering of the source. “Also recorded” adds a separate entry of the source. Where a SMILES comes first, the peptide text is derived from it. Bridges are numbered along the chain shown (N, C = ends). Where no end group is shown, it is not given here.
How the values were obtained:
human erythrocyte ghosts [1] = assay: Peptide resealing into red cells, morphology by light microscopy; assay type: cell-based; settings: peptide 0, 6, 12 or 30 μM resealed 45 min at 37°C; 100x oil immersion
human erythrocyte ghosts [2] = assay: Ektacytometry of resealed ghosts; assay type: cell-based; settings: 6 or 15 μM cyclic peptide resealed; elongation index vs shear stress
How it was run: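 Washed human red cells from ACD-anticoagulated volunteer blood, with buffy coat and plasma removed, were suspended in PBS/5 mM glucose/2 mM MgCl2 with cyclized test peptide or without (control). Cells were flash-frozen in liquid N2 for 40 s, thawed at room temperature, then resealed 45 min at 37°C. Ghosts were washed in PBS/glucose/0.5% BSA and assessed by ektacytometry as elongation index under gradually increasing shear stress.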

[3] = molecular target: T1, GST-D3D4-ankyrin (GST fusion construct of the D3D4 domain of ankyrin), wild type (human, UniProt P16157 402-827); assay: pull-down
T1 sequence: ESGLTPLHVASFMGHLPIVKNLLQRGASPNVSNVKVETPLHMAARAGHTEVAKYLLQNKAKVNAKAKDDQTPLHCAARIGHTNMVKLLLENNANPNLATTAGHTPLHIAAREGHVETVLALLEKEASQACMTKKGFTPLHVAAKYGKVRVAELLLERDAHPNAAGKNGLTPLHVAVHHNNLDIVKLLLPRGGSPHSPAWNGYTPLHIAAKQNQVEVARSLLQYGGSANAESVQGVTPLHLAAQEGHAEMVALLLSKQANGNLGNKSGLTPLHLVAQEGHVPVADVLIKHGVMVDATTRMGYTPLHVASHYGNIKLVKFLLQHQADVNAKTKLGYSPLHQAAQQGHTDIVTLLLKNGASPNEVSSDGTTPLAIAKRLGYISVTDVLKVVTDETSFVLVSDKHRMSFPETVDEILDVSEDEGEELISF

[4] = molecular target: T1, GST-D3D4-ankyrin (GST fusion construct …); assay: pull-down; remark: listed apart in the source
GST-D3D4-ankyrin [5] = assay type: binding, human; settings: increasing concentrations of GST-D3D4-ankyrin; anti-ankyrin polyclonal antibodies
GST-ankyrin = assay type: binding, human; settings: GST-ankyrin 1 μM on glutathione-beads; cdB3 or mutant 1 μM; anti-cdB3 antibody
How it was run: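 Purified GST-ankyrin was immobilized on glutathione beads and incubated 2 h with His6-tagged wild-type or mutant cdB3 expressed in E. coli. Beads were washed 3x with binding buffer, and captured cdB3 was quantified by dot blot with a locally prepared polyclonal anti-cdB3 antibody.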

[6] = tested on: glyceraldehyde-3-phosphate dehydrogenase (GAPDH); settings: 2 μg/mL GAPDH, 2 min at room temperature, pH 7.0; 10 mM imidazole acetate; absorbance change at 340 nm
GST-D3D4-ankyrin [7] = assay: His-tag pull-down on Co2+-NTA agarose, bound GST-D3D4-ankyrin by GST activity; assay type: binding, human; settings: immobilized cdB3 variants, pH 8.0, n=2
How it was run: (§1)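 His6-tagged cdB3 (wild type or loop-deletion mutant) and GST-D3D4 ankyrin (wild type or charge-reversal mutant) were expressed in E. coli BL21(DE3)pLysS and purified. cdB3 was incubated at 4°C with increasing GST-ankyrin in pH 8.0 phosphate/KCl/imidazole buffer with 10% sucrose, 1 mg/ml BSA and PMSF. Complexes were captured on Co2+-NTA beads for 2 h, washed 3x and eluted with 250 mM imidazole. Equal cdB3 loading was checked by anti-cdB3 blot, and bound ankyrin was quantified by GST activity.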

AUC = molecular target: the molecule itself; assay: AUC
cdB3 = assay: Binding of native or mutated GST-D3D4 ankyrin to His-tagged cdB3; parameters: species or system human; settings: GST activity, n=2
How it was run: as §1

CSCC[C@@H]1NC(=O)[C@H](C(C)C)NC(=O)[C@H](CC(C)C)NC(=O)[C@H](CCC(=O)O)NC(=O)[C@@H](N)CSSC[C@@H](C(=O)O)NC(=O)[C@H](CC(C)C)NC(=O)[C@H](CCC(=O)O)NC(=O)[C@H](CCC(N)=O)NC(=O)[C@H](CC(N)=O)NC(=O)[C@H](CCCCN)NC(=O)[C@H](CCC(=O)O)NC(=O)[C@H](CC(=O)O)NC1=O [cyclized peptide] (HELM PEPTIDE1{C.E.L.V.M.D.E.K.N.Q.E.L.C}$PEPTIDE1,PEPTIDE1,1:R3-13:R3$$$V2.0; N-terminus and C-terminus assumed)
effect on red cell membrane morphology (in words) (human erythrocyte ghosts [1]): membrane blebbing and a gradual decrease in membrane surface area; also recorded: extensive vesiculation at higher peptide concentrations
effect on membrane deformability (in words) (human erythrocyte ghosts [2]): compromised membrane deformability

CELVMDEKNQELC (disulfide 1-13) [cyclized loop 1 peptide (residues 63–73 of cdB3 with a cysteine at each end, disulfide-bonded)]
IC50 [3]: ~15 µM

B1: cytoplasmic domain of band 3 (cdB3), wild type, with COOH-terminal His6-tag (domain or fragment, human)
chain: MEELQDDYEDMMEENLEQEEYEDPDIPESQMEEPAAHDTEATATDYHTTSHPGTHKVYVELQELVMDEKNQELRWMEAARWVQLEENLGENGAWGRPHLSHLTFWSLLELRRVFTKGTVLLDLQETSLAGVANQLLDRFIFEDQIRPQDREELLRALLLKHSHAGELEALGGVKPAVLTRSGDPSQPLLPQHSSLETQLFCEQGDGGTEGHSPSGILEKIPPDSEATLVLVGRADFLEQPVLGFVRLQEAAELEAVELPVPIRFLFVLLGPEAPHIDYTQLGRAAATLMSERVFRIDAYMAQSRGELLHSLEGFLDCSLVLPPTDAPSEQALLSLVPVQRELLRRRYQSSPAKPDSSFYKGLDLNGGPDDPLQQTGQLF
Kd [4]: ~0.4 µM

B2: native cdB3: cytoplasmic domain of band 3 (protein)
chain: B1 chain
modifications: left off: His6, C-terminal, kept
GST-ankyrin binding by dot blot (in words) (GST-D3D4-ankyrin [5]): usual prominent binding
affinity for immobilized GST-ankyrin by dot blot (in words) (GST-ankyrin): strong affinity
inhibition of GAPDH [6]: 90%

CELVMDEKNQELC [linear loop 1 peptide (residues 63–73 of cdB3 with a cysteine at each end, reduced)]
IC50 [3]: 55 µM

B3: double loop deleted (ΔL1 + ΔL2) cdB3: combination of loop 1 and loop 2 deletion mutant (protein)
chain: MEELQDDYEDMMEENLEQEEYEDPDIPESQMEEPAAHDTEATATDYHTTSHPGTHKVYVELQGGRWMEAARWVQLEENLGENGAWGRPHLSHLTFWSLLELRRVFTKGTVLLDLQETSLAGVANQLLDRFIFEDQIRPQDREELLRALLLKHSHAGELEALGGVKGGQPLLPQHSSLETQLFCEQGDGGTEGHSPSGILEKIPPDSEATLVLVGRADFLEQPVLGFVRLQEAAELEAVELPVPIRFLFVLLGPEAPHIDYTQLGRAAATLMSERVFRIDAYMAQSRGELLHSLEGFLDCSLVLPPTDAPSEQALLSLVPVQRELLRRRYQSSPAKPDSSFYKGLDLNGGPDDPLQQTGQLF
modifications: left off: His6, C-terminal, kept
affinity for GST-ankyrin (in words) (GST-D3D4-ankyrin [7]): no affinity could be detected

B4: cdB3 ΔL1 (cdB3 with loop 1, residues 63–73, replaced by a diglycine bridge) (domain or fragment, human)
chain: MEELQDDYEDMMEENLEQEEYEDPDIPESQMEEPAAHDTEATATDYHTTSHPGTHKVYVELQGGRWMEAARWVQLEENLGENGAWGRPHLSHLTFWSLLELRRVFTKGTVLLDLQETSLAGVANQLLDRFIFEDQIRPQDREELLRALLLKHSHAGELEALGGVKPAVLTRSGDPSQPLLPQHSSLETQLFCEQGDGGTEGHSPSGILEKIPPDSEATLVLVGRADFLEQPVLGFVRLQEAAELEAVELPVPIRFLFVLLGPEAPHIDYTQLGRAAATLMSERVFRIDAYMAQSRGELLHSLEGFLDCSLVLPPTDAPSEQALLSLVPVQRELLRRRYQSSPAKPDSSFYKGLDLNGGPDDPLQQTGQLF
stoichiometry N (AUC): 2

B5: cdB3 ΔL1: mutant cdB3 with loop 1 (residues 63–73) replaced by a diglycine bridge (protein)
chain: B4 chain
modifications: left off: His6, C-terminal, kept
affinity for immobilized GST-ankyrin by dot blot (in words) (GST-ankyrin): no affinity for ankyrin

B6: ΔL2 cdb3: mutant cdB3 with a diglycine bridge in place of loop 2 (residues 175–185) (protein)
chain: MEELQDDYEDMMEENLEQEEYEDPDIPESQMEEPAAHDTEATATDYHTTSHPGTHKVYVELQELVMDEKNQELRWMEAARWVQLEENLGENGAWGRPHLSHLTFWSLLELRRVFTKGTVLLDLQETSLAGVANQLLDRFIFEDQIRPQDREELLRALLLKHSHAGELEALGGVKGGQPLLPQHSSLETQLFCEQGDGGTEGHSPSGILEKIPPDSEATLVLVGRADFLEQPVLGFVRLQEAAELEAVELPVPIRFLFVLLGPEAPHIDYTQLGRAAATLMSERVFRIDAYMAQSRGELLHSLEGFLDCSLVLPPTDAPSEQALLSLVPVQRELLRRRYQSSPAKPDSSFYKGLDLNGGPDDPLQQTGQLF
modifications: left off: His6, C-terminal, kept
affinity for GST-ankyrin (in words) (GST-D3D4-ankyrin [7]): no affinity could be detected

B7: mutated ankyrin: D3D4 domain of ankyrin with the four mutations N601D, K611E, E645K, and Q634E (protein)
chain: T1 sequence with N200D, K210E, Q233E, E244K
modifications: left off: GST, end not stated, kept
affinity of mutated ankyrin for cdB3 (in words) (cdB3; N601D, K611E, Q634E, E645K mutant): unable to bind cdB3

B8: Wild-type ankyrin: GST fusion construct of the D3D4 domain of ankyrin (protein)
chain: T1 sequence
modifications: left off: GST, end not stated, kept
Kd (cdB3; read-out: apparent dissociation constant of ankyrin for cdB3): ~0.4 µM

— publication PMC3448790 (Biochemistry, 2012)
